We go through 48 sequences from the EternaBench riboswitch data.

The data set concerns MS2 coat protein. Briefly: apparent Kd, MS2 coat protein; higher = weaker binding; RNA-MaP array; FMN 200 µM where present. In outline: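 Designs on Illumina sequencing-chip clusters, transcribed by stalled E. coli RNA polymerase, were exposed to SNAP-549-labelled MS2 coat protein in doubling steps from 0.7 or 1.5 nM up to 3 µM, without and then with constant ligand. The buffer held 100 mM Tris-HCl pH 7.5, 80 mM KCl, 4 mM MgCl2, BSA, DTT, yeast tRNA and Tween-20. Apparent Kd values are medians of filtered per-cluster binding-curve fits to green signal normalised to red-channel RNA signal and control-cluster median Fmax.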

Where [1] appears, read: designed as: OFF switch for flavin mononucleotide, no ligand.
Where [2] appears, read: ligand present: flavin mononucleotide, designed as: OFF switch for flavin mononucleotide.
Where [3] appears, read: designed as: ON switch for flavin mononucleotide, no ligand.
Setting [4] is: ligand present: flavin mononucleotide, designed as: ON switch for flavin mononucleotide.

For orientation: apparent Kd means the concentration giving half-maximal binding under the conditions of the assay. With “GGUCUUCAAGUCAGGAUAUCGUCUAAUCGAUCUAACGAGAAGGGACAUGAGGAUCACCCAUGUCGUCUCAUCAG”, the “apparent Kd” value is, setting by setting: under setting [1], 19.1 nM; under setting [2], 28.5 nM.
For “AAGAAGUCAGGAUAUGCUGCUCGUCACUUGCGUGAUGAGUAGCAGAAGGGACAUGAGGAUCACCCAUGUAAAGA”, in that order: 32.5 nM and 67.4 nM.
Taken in the same sequence, the figures for “UUUUAGUGAGGAUAUGUGGCUUCGAUCGUGAGAUCGAGGCUACAGAAGGCACAUGAGGAUCACCCAUGUUCCUA” were 16.6 nM and 81.7 nM.
Take “GACAAUCUAUCUGAGGAUAUCAUGAAAAAAACAUGAGGAUCACCCAUGUGCAGGAAAACUGCAUAUGAGAAGGCAGAUAGAUUGC”: the “apparent Kd” value runs as follows: under setting [3], 678 nM; under setting [4], 27.4 nM.
In the case of “GAUUUACAUGAGGAUCACCCAUGUGAGGAUAUGGAAUGGCUCAUUGUCUGAUUUCCUUCUAGAAGGCACAUCUG”, the “apparent Kd” value reads like this: under setting [1], 54.2 nM; under setting [2], 54.9 nM.
As to “GUGAACAUGAGGAUCACCCAUGUAGCUCACUGCCAGUGGCUACAGGAUAUAGCACCUCGAGAGUGCUAGAAGGGUGGCCUAGAA”, the “apparent Kd” value by setting is: under setting [3], 106 nM; under setting [4], 33.9 nM.
Taken in the same sequence, the figures for “UACCACGACAACGCGGUAUCACAUGAGGAUCACCCAUGUUCACAGGAUAUGCGAUAGCCAACGAAGCAGAAGGGUGAUUACUUA” were 70.2 nM and 158 nM.
With “UGCACGAGGCAAGGAUAUGCUGACAUGAGGAUCACCCAUGUGAGCAUGGGUCUGGUACGGGAUCAGCAGAAGGUGCACCGAGGU”, the “apparent Kd” value stood at 36.8 nM under setting [1] and 27.4 nM under setting [2].
Taken in the same sequence, the figures for “AUGGACGCAGGAUAUACAUGAGGAUCACCCAUGUGAGGUAGGUAAGUAGGAAGUGAAGGUAGAAGGGCGAGAGA” were 67.2 nM and 95.3 nM.
Regarding “ACAUGAGGAUCACCCAUGUGAACAUAGGAUAUUGGUGAUCAGGCAUGUUAUACAGGAUAUGUCUGCGAGAAGGGUGCACGUUGC”, the “apparent Kd” value under setting [3] was found to be 524 nM and the “apparent Kd” value under setting [4] is 412 nM.
For the sequence “CGGUACUAGGGAGGAUAUGGGAAGAUACAUGAGGAUCACCCAUGUUUAAGAAUGCCGAGAGGCAACUAGAAGGCCCUAGUACCU”, the “apparent Kd” value worked out at 353 nM under setting [3] and 20.7 nM under setting [4].
As to “AAAUUUAACGAAGGAUAUGGUUACAUGAGGAUCACCCAUGUAUAUUUUGUGAUCUUGUUUAAGUUCCAGAAGGUCGUAUACAUA”, the “apparent Kd” value by setting is: under setting [1], 74.1 nM; under setting [2], 294 nM.
Taken in the same sequence, the figures for “GCCGAAGGACCCUGACGGGUCGGCUAGGAUAUACAUGAGGAUCACCCAUGUGCGGUUAUUCACGAGUAGAAGGAGCCUCGGCAA” were 101 nM and 80.9 nM.
Regarding “GGGUACAUCGGAGGAUAUCAUGUAAAUACAUGAGGAUCACCCAUGUCGAUGGAGUCAUCGGAGAUUGAGAAGGCCGAUGUACCG”, the “apparent Kd” value reads like this: under setting [3], 14 nM; under setting [4], 5.75 nM.
For “UUUUCCAAUCAAGGAUAUGUAUUAAAGAUUUGAAAACAUGAGGAUCACCCAUGUAUAUGGUGGGAACAGAAGGUGAAUAAGUAA”, the “apparent Kd” value under setting [1] was determined as 221 nM and the “apparent Kd” value under setting [2] amounted to 231 nM.
On to “GCACAUGAGGAUCACCCAUGUCGGGAGGAUAUCUAGGCUGGGCGAUGCUAGGGCGGCCUCUGCUUAGAGAAGGCCCAUAAAAUC”, for which the “apparent Kd” value worked out at 197 nM under setting [3] and 33.4 nM under setting [4].
For “AAAAAACAUGAGGAUCACCCAUGUCAAAAGACAUGAGGAUAUGUACAGACUUCGGUCUGUACAGAAGGCAUGAAAA”, in that order: 489 nM and 43.6 nM.
In the case of “CGCAACAUACAGAAGGAGUUAUUGAGAGGUUUACUAGGAUAUGUUCACAUGAGGAUCACCCAUGUCGUUUGGGAUUUUGUUGCG”, the “apparent Kd” value by setting is: under setting [1], 125 nM; under setting [2], 51.3 nM.
For “UCCGUGUGAGGAUAUUACGCUGUUCGGGAAACGCUCAUAGGUAAGAAGGCACAUGAGGAUCACCCAUGUCCAUA”, in that order: 23.7 nM and 54.8 nM.
For “UAAAAGACUAGCAAAUAAGUUCCACAUGAGGAUCACCCAUGUCAGGAUAUGAGCAGCAAAGCUGCUCAGAAGGGACAGCUAGUC”, the “apparent Kd” value under setting [1] amounted to 5.53 nM and the “apparent Kd” value under setting [2] was 6.99 nM.
On to “GUUAGGAAUCUAGCGAACAUGAGGAUCACCCAUGUUAGUGGGAAGGAUAUGGUACAGAAACUGUACCAGAAGGUCUUAUUGUUU”, for which the “apparent Kd” value reads like this: under setting [3], 398 nM; under setting [4], 305 nM.
For “GAGUGGAAGGCCGCUACAUGAGGAUCACCCAUGUGCUAAGCACAGGAUAUCGCGUGGGCCCGACGCGAGAAGGGUGACGGCCUG”, in that order: 582 nM and 246 nM.
“CGGUUCUGAGGAUAUCCACCCUCAUACAUGAGGAUCACCCAUGUUCACCCUUGGGUUCCCGGAGAAGGCAGUUUUC”: the “apparent Kd” value runs as follows: under setting [1], 233 nM; under setting [2], 570 nM.
As for “UGCCGCAACAACGCGGCGUCACAUGAGGAUCACCCAUGUUCACAGGAUAUGCGAUAGCCAACGAAGCAGAAGGGUGAUUACUUA”, the “apparent Kd” value under setting [3] was 53.7 nM and the “apparent Kd” value under setting [4] was determined as 219 nM.
Take “UUUUAACAUGAGGAUCACCCAUGUGAGGAUAUCGAAAUUUAUAUUAAUAUUAAUAUAUCGAGAAGGCACAUUUU”: the “apparent Kd” value was 79.8 nM under setting [1] and 104 nM under setting [2].
For the sequence “AGGAUAGGAAACUUUGUCCAUUGUACAGAAGGCCAACAUGAGGAUCACCCAUGUAAGAAAAGGAUGGAGGAUAUGUAUAGGGCC”, the “apparent Kd” value under setting [3] was 25.8 nM and the “apparent Kd” value under setting [4] came out at 12.3 nM.
As to “CUCAUGUGAGGAUAUCAGUAGUAAAAAAAUAAAAUUACUACUGAGAAGGCACAUGAGGAUCACCCAUGUGUCUU”, the “apparent Kd” value was found to be 16.3 nM under setting [1] and 31.7 nM under setting [2].
Regarding “CUCAGCAAGGAAGGAUAUGGGUUUUCGCACAUGAGGAUCACCCAUGUCGCAGUCCCUACGGGAUCCCAGAAGGUCUAUGCGUGG”, the “apparent Kd” value by setting is: under setting [3], 260 nM; under setting [4], 16.3 nM.
For “GUGGUCAGACAUGAGGAUCACCCAUGUGGAAUAAAUAACGGACAGGAUAUCGAAUAUAGGAUAUACGAGAAGGGUUGAUUGGUG”, in that order: 83.7 nM and 106 nM.
Consider “AAUAUGUUGCAGAAGGUUAUAUUUAUUUAGUACCUCAUGACAUGAGGAUCACCCAUGUUUUUGUUGAAGGAUAUGCAAUAUAUU”, for which the “apparent Kd” value runs as follows: under setting [1], 17.1 nM; under setting [2], 13.7 nM.
For the sequence “UUAUUUAUGCAAGGAUAUCAAUUAUAUACAAAUCCAACAUGAGGAUCACCCAUGUUUUAUUUUUUUGAGAAGGUGUAUUGUCAG”, the “apparent Kd” value under setting [3] is 36.1 nM and the “apparent Kd” value under setting [4] was 40.5 nM.
For “AAAAGGCUAGGAUAUACCAGUGGGUGUAAGAACUCAAAUUUACAUGAGGAUCACCCAUGUAGAAGGAGUAAAAU”, the “apparent Kd” value was determined as 20.4 nM under setting [1] and 30.2 nM under setting [2].
As for “GGAUAGGACAGAGGAUAUACGUGUUAGAGAUACUAGCAAAAUUUCCUCACAUGAGGAUCACCCAUGUAGAAGGCUGUCCUAUCG”, the “apparent Kd” value reads like this: under setting [1], 23.1 nM; under setting [2], 413 nM.
Turning to “AUUAUAUAGUCAGGAUAUAGAAUAUUAUUUUAACAUGAGGAUCACCCAUGUAACCUUAUGUGUAGCUAGAAGGGACAUUUAUUA”, the “apparent Kd” value by setting is: under setting [1], 85.5 nM; under setting [2], 131 nM.
For “GGAUAGGACAGAGGAUAUACGUGCUAGAGAUACUAGCAAAAUUGCCUCACAUGAGGAUCACCCAUGUAGAAGGCUGUCCUAUCG”, in that order: 7.72 nM and 134 nM.
Consider “UUACUCAUGUAAGGAUAUGCAGCCGUUUCGGCUGCAGAAGGUACUAUAAUACAUGAGGAUCACCCAUGUCUUUUUAAUUUUUAU”, for which the “apparent Kd” value by setting is: under setting [3], 88.7 nM; under setting [4], 40.4 nM.
Consider “UAUGAGCGAGGAUAUGCUUGGGACUGUCGGAAGGUGGCGGGACAUGAGGAUCACCCAUGUAGAAGGCGCGAGCG”, for which the “apparent Kd” value under setting [1] is 70.7 nM and the “apparent Kd” value under setting [2] is 82.8 nM.
For “UGAUACAUGAGGGUCUCCCAUGACAUGAGGAUCACCCAUGUGCAGGAUAUACGUGUGAUAAUAUAGUAGAAGGGCAGUCUAUGU”, in that order: 345 nM and 577 nM.
Regarding “GUCGGAAACGACAAAAGUAUGGAUCCAGAAGGCAUGAAACAUGAGGAUCACCCAUGUCUAAGACAUGAGGAUAUGGAUCCAUAC”, the “apparent Kd” value by setting is: under setting [3], 7.11 nM; under setting [4], 3.78 nM.
“AGAAACUACGAGAAGGACAUAUGACCAAGAACAAACAUGAGGAUCACCCAUGUAGGAUAUCGUAGUUUCAGGAUCGUGAGAUCA”: the “apparent Kd” value under setting [1] was determined as 6.29 nM and the “apparent Kd” value under setting [2] is 12.9 nM.
For “AAAGCCAACGAAGGAUAUACAAACAUGAGGAUCACCCAUGUGUCUUUCGUGUAACUGGAAUUCGGGUAGAAGGUCGUUGACAUA”, in that order: 14.9 nM and 21.7 nM.
For “ACCGUGUCAGGAUAUCCUGCUGUGCGGACUCUGUCUUCACGGGAGAAGGGACAUGAGGAUCACCCAUGUUUGAG”, in that order: 20.2 nM and 25.4 nM.
With “CUCAUGUGAGGAUAUGUGAUCAACCUUCUGUAUAGAUGAUUACAGAAGGCACAUGAGGAUCACCCAUGUAGAUC”, the “apparent Kd” value under setting [1] was found to be 106 nM and the “apparent Kd” value under setting [2] is 125 nM.
Consider “UGGUACAUGGGAGGAUAUGGGUUGAUAACAUGAGGAUCACCCAUGUUAAAUAUCGCGAGAGCGAACUAGAAGGCCCAUGUACCU”, for which the “apparent Kd” value is, setting by setting: under setting [3], 715 nM; under setting [4], 45.1 nM.
Take “ACUAGAUGAGGAUAUGCAUAUUUUCGUGUUCUUCUAGAUUAACAUGAGGAUCACCCAUGUAGAAGGCGUCUGGC”: the “apparent Kd” value reads like this: under setting [1], 18.6 nM; under setting [2], 33.8 nM.
As to “CACAGGGAUUCAGGAUAUAUUAGCCGAGGCCGCGUAGAAGGGAAAUCCUGACAUGAGGAUCACCCAUGUUAACCCGCCUUCCAU”, the “apparent Kd” value came out at 37.6 nM under setting [3] and 42 nM under setting [4].
On to “CUGAUGUUAGGAUAUCAGGUUGCGCGCGAAGGCGCGCGGCAUGAGAAGGAACAUGAGGAUCACCCAUGUGACGA”, for which the “apparent Kd” value came to 39.7 nM under setting [1] and 148 nM under setting [2].
Taken in the same sequence, the figures for “GCCGCUGUAGGAUAUGCCAGGGUGGCAGCUUGAUGUGUGGCACAUGAGGAUCACCCAUGUAGAAGGACAGAAAG” were 18.7 nM and 50.8 nM.
